Screening results from PubChem.
Most compounds without a hit are left out; they make up all but 2.6% or so of the library.
MEKK3 PB1 HTS: modulators (inhibitors or enhancers) of MEK5 binding to human MEKK3 PB1 domain; Q99759; bead-based flow cytometry, Alexa488-MEK5 binding to MEKK3; actives lie on both sides; 0 = blocked by unlabeled MEK5, 100 = vehicle; binding response (% of control), % at 10 µM; 290,000 compounds, 1.4% hits;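 active means binding response more than 3 SD above or below the average of its plate-row segment, actives on both sides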;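 further: Alexa488 bead fluorescence after subtracting the streptavidin-only scavenger bead signal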
Target sequence (Q99759 whole entry, looked up, the tested form may be a part): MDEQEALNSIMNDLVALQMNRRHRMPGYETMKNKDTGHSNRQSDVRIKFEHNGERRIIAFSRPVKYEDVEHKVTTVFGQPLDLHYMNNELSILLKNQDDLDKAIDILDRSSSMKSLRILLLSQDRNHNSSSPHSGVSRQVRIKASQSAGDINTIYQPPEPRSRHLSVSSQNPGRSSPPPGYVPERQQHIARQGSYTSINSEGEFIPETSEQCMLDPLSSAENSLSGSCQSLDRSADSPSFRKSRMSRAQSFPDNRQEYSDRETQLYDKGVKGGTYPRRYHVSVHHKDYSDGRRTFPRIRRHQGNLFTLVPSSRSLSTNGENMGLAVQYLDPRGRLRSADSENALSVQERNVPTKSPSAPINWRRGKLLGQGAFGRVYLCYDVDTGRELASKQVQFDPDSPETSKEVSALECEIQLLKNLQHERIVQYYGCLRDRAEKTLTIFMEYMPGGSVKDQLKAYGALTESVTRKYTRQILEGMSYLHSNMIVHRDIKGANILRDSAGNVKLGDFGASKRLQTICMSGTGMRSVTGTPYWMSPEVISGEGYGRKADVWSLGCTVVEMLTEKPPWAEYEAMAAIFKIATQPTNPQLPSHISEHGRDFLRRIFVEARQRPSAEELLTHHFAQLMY
MEKK2 mut-MEK5: signal of MEK5 binding to mutant human MEKK2 PB1 domain. bead flow cytometry, Alexa488-MEK5 binding to MEKK2 mutant. percent response, % at 10 µM. 290,000 compounds, 0.35% hits. AID 1530; in the data active means percent response above about 24%, passing the limit was not always enough
MEKK2wt PB1 HTS: raises or lowers MEK5 binding to wildtype human MEKK2 PB1 domain | 290,000 compounds, 1.1% hits | binding response (% of control), % at 10 µM | bead flow cytometry, Alexa488-MEK5 binding to MEKK2 WT; actives lie on both sides; in the data active means binding response below about 67% or above about 130%
Hep lipid drop: hepatic lipid droplet formation modulation; AML12 mouse hepatocytes, oleate lipid droplets, BODIPY imaging; inhibition, % at 6.5 µM; 240,000 compounds, 0.4% hits; AID 1656;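 active means lipid droplet intensity inhibited by at least 50%, with more than 500 cells counted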
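Material – AML12 mouse liver cells · Also added – oleate loading, 100 µM · Compound dosing – 6.5 µM single-point dosing · Times – overnight treatment with compound plus oleate · Measured by – fluorescence imaging, 20x objective, two fields per well · Read-out – percent inhibition of filter-corrected integrated lipid droplet intensity per well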
MEKK2wt confirm: raises or lowers MEK5 binding to wildtype human MEKK2, retest. binding response (% of control), % at 10 µM. bead flow cytometry, Alexa488-MEK5 binding to MEKK2 WT; actives lie on both sides. 5,900 compounds, 2.4% hits. AID 1892. shares compounds with MEKK3 PB1 HTS; in the data active means binding response below about 16% or above about 210%; inactive means in between
MEKK2mut-MEK5: signal of MEK5 binding to mutant human MEKK2, retest. bead flow cytometry, Alexa488-MEK5 binding to MEKK2 mutant. 5,900 compounds, 2% hits. percent response, % at 10 µM. shares compounds with MEKK3 PB1 HTS; in the data active means percent response mostly above about 71%, no sharp cut-off; inactive means mostly below about 38%;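 further: higher means compound restores mutant binding toward wildtype level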
MEKK3 confirm: MEKK3-MEK5 PB1 inhibition, single concentration confirmation. shares compounds with MEKK3 PB1 HTS. bead flow cytometry, Alexa488-MEK5 binding to MEKK3; hits give low values. binding response (% of control), % at 10 µM. 5,900 compounds, 1.8% hits. AID 1894;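 active means binding response below 72% of control, or above a set upper limit, though filed actives all read lower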
Hits are given with their value; n = inactive; x = no result given; [ ] = another dose, or the depositor's remark.

SMILES	MEKK3 PB1 HTS	MEKK2 mut-MEK5	MEKK2wt PB1 HTS	Hep lipid drop	MEKK2wt confirm	MEKK2mut-MEK5	MEKK3 confirm
Cc1nc2ccccn2c(=O)c1CCN1CCC(C(=O)c2ccc(F)cc2)CC1	n	n	n	n	x	x	x
CCOC(=O)c1nc2ccccc2s1	2.0[inhibitor]	n	2.0[inhibitor]	x	n	n	n
O=C(CSc1nccn1-c1ccccc1)NO	33.0[inhibitor]	51.0	n	n	n	n	n
CC(C)(CC(=O)O)CC(=O)N1CCN(c2cc(C(F)(F)F)nc3ccccc23)CC1	n	n	n	x	x	x	x
COc1ccc(CCNc2ccc(C(CC(N)=O)NC(=O)c3cc(OC)ccc3OC)cc2[N+](=O)[O-])cc1 (stereo not drawn)	n	n	n	n	x	x	x
CCc1cccc2cc3c(N)c(C(=O)Nc4ccc(S(=O)(=O)N5CCCC5)cc4)sc3nc12	154.0	n	n	n	n	n	n
O=C(COc1ncnc2sccc12)N1CCN(C(=O)c2ccco2)CC1	n	n	n	n	x	x	x
Nc1c(N(CCO)C(=O)/C=C/c2ccco2)c(=O)[nH]c(=O)n1Cc1ccccc1	50.0[inhibitor]	n	n	n	n	n	n
CC(C)COCC1CC2(CC(C)(c3csc(N)n3)OC2=O)C(=O)O1 (stereo not drawn)	n	n	n	x	x	x	x
O=C(NC12CC3CC(CC(C3)C1)C2)c1ccc([N+](=O)[O-])o1	n	n	n	n	x	x	x
Brc1ccc(-c2noc3c2-c2nc(C4CCCCC4)sc2CC3)cc1	n	n	n	x	x	x	x
CCN1CCN(Cc2ccc(NC(=O)c3cc(NC(=O)N4CCNC4=O)cc(OC)c3)cc2C(F)(F)F)CC1	n	n	n	n	x	x	x
CNC(=S)N/N=C(\C)c1ccccc1	132	n	n	n	n	n	n
CCOc1cc(N2CCOCC2)c(OCC)cc1NC(=O)CN1CCC(Cc2ccccc2)CC1	149	n	n	n	n	n	n
Cc1ccc2sc(N(CCCN(C)C)C(=O)CN3C(=O)c4ccccc4C3=O)nc2c1C	n	n	150	n	n	n	n
CCCn1c(=NC(=O)c2ccco2)c(C(=O)OCC)cc2c(=O)n3ccccc3nc21	2.0[inhibitor]	n	-2.0[inhibitor]	n	n	n	n
O=S(=O)(Cc1ccccc1)N1CCC(N2CCN(c3ccccc3)CC2)CC1	133	n	n	x	n	n	n
C=CCOc1c2ccc(C(=O)NCCc3ccc(C)cc3)cc2nn1C	126	n	n	x	n	n	n
Cc1cc(-c2nsc(=O)o2)c(S(C)(=O)=O)s1	x	x	x	n	x	x	x
CC(C)Cn1c(CN2CCN(C(=O)c3ccco3)CC2)nc2c1c(=O)n(C)c(=O)n2C	141	n	n	n	n	n	n
S=C(Nc1ccc(Br)cc1)N1CCN(c2ccccn2)CC1	n	n	n	n	x	x	x
CC(C)c1nnc(NC(=O)CS(=O)(=O)c2ccccc2)s1	n	n	n	n	x	x	x
S=c1[nH]c(-c2ccc(Br)cc2)cn1CCc1ccccc1	n	n	n	n	x	x	x
Cc1nn(CCC(N)=S)c2nc(-c3cccs3)cc(C(F)(F)F)c12	151	n	n	n	n	n	n
COc1ccc(/C=N/NC(=O)c2ccc(O)cc2O)cc1CSc1ccccn1	136	n	n	n	n	n	n
SMILES	MEKK3 PB1 HTS	MEKK2 mut-MEK5	MEKK2wt PB1 HTS	Hep lipid drop	MEKK2wt confirm	MEKK2mut-MEK5	MEKK3 confirm
CCN(CCNCC(O)COc1ccccc1C(C)C)c1cccc(C)c1 (stereo not drawn)	n	44.0	174.0	n	n	n	n
COc1cccc(CNc2ccccn2)c1O	n	n	n	n	x	x	x
Cc1ccc(NC(=Nc2ccc(Br)cc2)N2CCOCC2)cc1C	n	n	n	n	x	x	x
CCN(CC)CCC(c1ccc(N(C)C)cc1)c1c(OC)cc(OC)c2c(-c3ccccc3)cc(=O)oc12 (stereo not drawn)	n	25	178	n	n	n	n
CCN1CCN(c2ccc(S(=O)(=O)N3CCCCC3)cc2NC(=O)COc2ccc(F)cc2Cl)CC1	n	n	139	n	n	n	n
CCOC(=O)CNC(=O)CSc1nnc(Cn2cnc3ccccc32)n1C	126.0	n	n	n	n	n	n
Cc1ccc(S(=O)(=O)NCC2(c3ccccc3)CCOCC2)cc1	n	n	n	n	x	x	x
COC(=O)c1ccc(C(=O)NC2CCCc3c2cnn3-c2ccc(C)c(C)c2)cc1 (stereo not drawn)	n	n	n	n	x	x	x
Cc1ccc(N(CC(=O)NC2CCCCC2)S(=O)(=O)c2c(C)noc2C)cc1	n	n	n	n	x	x	x
O=C(NCCCN1CCOCC1)C(=O)N/N=C/c1ccccc1	157	n	n	n	n	n	n
CCCOc1ccc(C(=O)NCC(c2cccs2)N(C)C)cc1OC (stereo not drawn)	146	n	n	n	n	n	n
CCN1CCN(Cc2ccc(NC(=O)c3cc(NC(=O)c4cc(-c5ccc(OC)cc5)n[nH]4)cc(OC)c3)cc2C(F)(F)F)CC1	125	167	167	n	312	173	n
O=C(O)c1ccccc1N=Nc1c(O)[nH]c2ccc([N+](=O)[O-])cc12	n	n	n	n	x	x	x
O=C(CN1CCCCCC1)NN(Cc1ccccc1)c1ccccc1	n	n	n	n	x	x	x
CC(=O)c1c(N2CCOCC2)nc2ccc(Br)cc2c1-c1ccccc1	n	n	n	n	x	x	x
COc1ccc(Cl)cc1NC(=O)CN1CCc2ccccc2C1	n	n	n	n	x	x	x
C/C(=N\Nc1ccc2nncn2n1)c1ccc(Cl)s1	n	n	n	n	x	x	x
CCN1CCN(Cc2ccc(NC(=O)c3cc(NC(=O)c4cncc(-c5cccs5)c4)cc(OC)c3)cc2C(F)(F)F)CC1	n	133	362	x	245	193	n
COCCN=c1scc(-c2cc(OC)c(OC)c(OC)c2)n1/N=C/c1c(C)[nH]c2ccccc12	n	77.0	x	n	n	n	n
CC(=O)c1ccc(N2CCc3ccccc3C2)c([N+](=O)[O-])c1	72[inhibitor]	n	n	n	n	n	n
CCN1CCN(Cc2ccc(NC(=O)c3ccc(C)c(/C=C/c4cnc(Nc5cc(N6CCNCC6)nc(C)n5)cn4)c3)cc2C(F)(F)F)CC1	n	205	401	x	280	169	n
COCCn1c(SCc2ccc(OC)c(F)c2)nnc1-c1ccncc1	n	n	n	n	x	x	x
Cc1ccc2nc(N(CCCN(C)C)C(=O)c3ccc(Br)s3)sc2c1	n	n	169.0	n	n	n	n
CC(NC(=O)C(C)(C)C)c1nc2ccccc2n1C (stereo not drawn)	0.0[inhibitor]	n	0.0[inhibitor]	n	n	n	n
Cc1ccc(C23CC4CC(CC(CN)(C4)C2)C3)cc1	n	n	n	n	x	x	x
O=C(COc1ccc2c3c(c(=O)oc2c1)CCCC3)N1C[C@H]2C[C@@H](C1)c1cccc(=O)n1C2	n	n	n	n	x	x	x
CC(C)c1ccc(NC(=O)CSc2n[nH]c(=O)n2Cc2ccco2)cc1	n	n	n	n	x	x	x
C/C(=N\NC(=O)Cn1nc(C)c([N+](=O)[O-])c1C)c1ccc(Cl)s1	128	n	n	n	n	n	n
